# Most compounds without a hit are left out; they make up all but 2.9% or so of the library.
# Env fusion inh: inhibitors of HIV-1 Env-driven cell-cell fusion, primary screen, HeLa-JRFL effector, CEM21 target cells, luciferase; inhibition, % at 12.3 µM; 1.1% of 360,000 active; AID 651610, 2012;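 active means mean replicate inhibition score of at least 50 and every replicate individually at or above 50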;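 further: 0% = plate neutral controls and 100% = maraviroc near 300 nM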
# Cneo AK release: Cryptococcus neoformans cell lysis inducers, primary screen, AK release luminescence, single concentration. C. neoformans lysis, adenylate kinase release luminescence, 4 h; normalised: neutral wells 0, clomiphene wells 100. lysis activity, % at 15 µM. AID 651654, 2012. 0.2% of 360,000 active;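 active means mean lysis activity across replicates of at least 80%, whatever share of replicates individually reach that level; inactive means mean lysis activity below 80%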
#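 Schedule: static 4 h at 37 °C with compound, 1 h detection; system: C. neoformans cells; benchmarks: Clomiphene as positive control; buffer or medium: fresh YPD medium; measure: luminescence rise reflecting yeast cell lysis; measured by: luminescent adenylate kinase detection reagent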
# PAX8 inh HTS: inhibitors of PAX8-driven TPO luciferase reporter, primary screen, RMG-I cells, single concentration; SteadyGlo, 24 h; inhibition, % at 12.6 µM; 1.2% of 360,000 active; AID 652154, 2013;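 active means mean replicate inhibition at least 60% with every replicate also reaching 60%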;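 further: luciferase light reporting Pax8 driven TPO promoter activity; plate controls were median of neutral control wells for no effect and mitoxantrone controls for full effect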
# dFosB activator: activators of delta FosB homodimer, primary screen, biochemical, fluorescence polarization, TAMRA-CDK5 oligo, single point; purified delta FosB; percent of positive-control signal above neutral wells; activation, % at 25 µM; 0.99% of 340,000 active; AID 493131, 2011;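 active means mean activation above about 17%, with every replicate also reaching it, limit read from the data, passing the limit was not always enough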
# CDK5 inh: inhibitors of human CDK5/p35 kinase, primary screen, biochemical, single concentration; Cyclin-dependent kinase 5 (Homo sapiens) + Cyclin-dependent kinase 5 activator 1 (Homo …; Recombinant CDK5/p35, ADP-Glo luminescence, 60 min; inhibition, % at 10 µM; 0.01% of 330,000 active; AID 488839, 2010;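 active means highest replicate inhibition of at least 50% and at least 75% of replicates reaching 50%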;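 further: plate controls were DMSO neutral control for no effect and GW8510 at 10 µM for full effect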
# Target sequence (Q00535 whole entry, looked up): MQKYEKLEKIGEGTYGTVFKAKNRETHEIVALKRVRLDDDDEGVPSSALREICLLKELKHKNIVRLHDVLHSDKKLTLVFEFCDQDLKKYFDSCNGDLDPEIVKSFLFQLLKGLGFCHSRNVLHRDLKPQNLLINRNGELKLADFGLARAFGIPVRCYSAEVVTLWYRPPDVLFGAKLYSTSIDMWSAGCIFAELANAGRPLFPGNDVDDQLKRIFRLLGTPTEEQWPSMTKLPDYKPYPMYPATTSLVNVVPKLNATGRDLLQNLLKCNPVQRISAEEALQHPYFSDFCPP
# Target sequence (Q15078 whole entry, looked up): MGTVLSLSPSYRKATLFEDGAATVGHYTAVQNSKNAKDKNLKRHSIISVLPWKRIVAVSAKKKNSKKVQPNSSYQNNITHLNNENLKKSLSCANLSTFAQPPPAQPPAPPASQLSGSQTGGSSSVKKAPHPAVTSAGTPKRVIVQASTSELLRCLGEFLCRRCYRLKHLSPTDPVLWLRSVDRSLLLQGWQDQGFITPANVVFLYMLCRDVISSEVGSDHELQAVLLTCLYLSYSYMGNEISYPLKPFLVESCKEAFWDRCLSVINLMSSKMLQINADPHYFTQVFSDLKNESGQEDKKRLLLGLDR
# GSIS activator: GLuc luminescence reporter in INS-1E cells, primary screen for activators of glucose-dependent secretion of insulin | INS-1E GLuc reporter insulin secretion, 2-3 h | activation, % at 16.6 µM | 0.61% of 370,000 active | AID 743287, 2014;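 active means lowest replicate activation of at least 40%, so every replicate reaches that level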;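 further: 0% = median of neutral control wells and 100% = median of IBMX positive control wells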
# Numbers without * were called inactive; ? = inconclusive; . = no result shown; [ ] = dose if it differs, or a comment.
SMILES,Env fusion inh,Cneo AK release,PAX8 inh HTS,dFosB activator,CDK5 inh,GSIS activator
CCN(C(=O)COC(=O)c1c2c(nc3ccccc13)/C(=C/c1ccccc1)CC(C)C2)C1CCS(=O)(=O)C1 (stereo not given),.,0.7,67.4*,6.8,-0.6,-27.9
CCOc1cc(/C=C2/NC(=S)NC2=O)ccc1OCc1ccc([N+](=O)[O-])cc1,.,-0.5,.,1.7,-0.1,58.4*
CSc1sc(-c2ccnc(SCC(=O)C(C)(C)C)n2)c2c1C(=O)CC(C)(C)C2,64.5*,.,3.2,-11.7,-0.7,-11.7
CC1(C)CC(N2CCN(Cc3ccccc3)CC2)=CC(=[N+]2CCCCC2)C1,-2.3,-0.5,69.2*,-11.5,2.5,-41.5
CCNc1nc(NC(C)C)nc(NC(C)(C)C)n1,15.3,.,8.7,-10.6,1.4,31.4
O=C(C[C@H]1CC[C@H]2[C@@H](COC[C@@H](O)CN2Cc2ccc(F)cc2)O1)NCc1ccccc1Cl,.,-7.1,78.7*,.,.,0.9
COc1cccc(CN(C)C(=O)c2cccc(S(=O)(=O)N3CCN(c4ccccc4)CC3)c2)c1OC,.,-0.2,22.7,-7.3,0.5,.
CO[C@H]1CN(C)C(=O)c2ccc(NC(=O)C3CC3)cc2OC[C@H](C)N(Cc2cc(F)ccc2F)C[C@@H]1C,80.8*[16.7 µM],-5.0,.,.,.,-21.5
CN1C(=O)c2cc(NC(=O)Cc3cccs3)ccc2OC[C@@H]2O[C@@H](CC(=O)NCc3ccc(-c4ccccc4)cc3)CC[C@H]21,-426.5[16.7 µM],-2.9,66.2*,.,.,.
Cc1ccc(N(Cc2cc(=O)[nH]c3ccccc23)C(=O)CCl)c(C)c1,55.4*,.,68.8*,-10.6,-1.5,10.2
CCOc1ccc(C2CC(c3cccc(Cl)c3)n3nc(N)nc3N2)cc1 (stereo not given),14.6,1.7,26.3,-8.9,0.6,-21.8
C[C@@H]1CN([C@H](C)CO)C(=O)CCCn2cc(nn2)CO[C@@H]1CN(C)Cc1cccc2c1OCCCO2,.,.,-8.9,.,.,5.2
CCCCCCOc1ccc(OC(=O)c2ccncc2)cc1,70.2*,6.9,-94.3,-2.1,0.6,6.4
Cc1occc1C(=O)Nc1ccc([N+](=O)[O-])cc1Br,-31.6,1.7,-7.0,-3.3,-1.5,5.0
O=C(CCc1nc2ccccc2c(=O)[nH]1)NNC(=O)c1cccc(Cl)c1,-6.0,-0.2,-0.3,2.0,1.8,44.2*
COc1ccc(-c2ccc3n(c2=O)C[C@H]2[C@H](CO)[C@@H](C(=O)N(C)C)N(CC4CC4)[C@@H]32)cc1,.,11.1,.,.,.,4.7
CCNC(=O)C[C@@H]1CC[C@@H]2[C@@H](COc3ccc(NC(=O)Cc4cccs4)cc3C(=O)N2C)O1,74.8*[16.7 µM],-1.8,7.3,.,.,6.0
COc1ccccc1Nc1nnc(SCC(=O)NC(=O)Nc2ccc3c(c2)OCCO3)s1,-26.9,.,-6.7,?,1.3,80.7*
Cc1nc(NCc2ccc3c(c2)OCO3)c2nnn(Cc3ccccc3)c2n1,39.6,-2.0,.,14.9,-0.2,50.1*
CNC[C@@H]1Oc2c(N)cccc2C(=O)N([C@@H](C)CO)C[C@@H]1C,62.0*[16.7 µM],.,-12.6,.,.,11.1
COc1ccc(CCN(C)c2ncnc3sccc23)cc1OC,25.3,.,9.5,-13.3,-0.9,20.4
CO[C@H]1CC[C@H]2CCOc3c(C#N)cccc3C(=O)N(C)[C@H](C)C(=O)N(C)C[C@H]1O2,2.3[16.7 µM],18.7,-11.2,.,.,-11.5
Cc1cc(=O)n2ccsc2n1,11.4,-4.4,4.0,-2.4,0.7,47.4*
COCC1CCCN(Cc2cn(Cc3ccccc3)nc2-c2cc3ccccc3o2)C1 (stereo not given),57.9*,-2.8,17.9,-16.2,-1.2,-38.8
CCS(=O)(=O)c1ccc(N=Nc2ccc(O)c3ncccc23)c(OC)c1,66.4*,.,97.4*,-12.9,1.6,-1.9
SMILES,Env fusion inh,Cneo AK release,PAX8 inh HTS,dFosB activator,CDK5 inh,GSIS activator
O=C(Cc1cccc2ccccc12)NN1C(=O)/C(=C\c2cccnc2)SC1=S,-4.7,0.6,-5.9,140.7*,1.9,21.3
CC(C(=O)Nc1ccc2c(c1)OCO2)N1CCN(C)CC1 (stereo not given),-62.8,0.6,6.7,-5.5,0.4,19.1
CC(C)Nc1nc(NC(N)=S)nc(NC(C)(C)C)n1,-15.5,.,-4.2,-1.5,1.6,44.0*
O=C(Nc1cnn(Cc2ccc(Cl)cc2Cl)c1)c1cc(-c2cccs2)on1,-60.0,.,.,2.8,0.7,.
COc1ccc(C2=NOC(Cn3nc(-c4ccccc4)cc3C(=O)NCc3cccc(Br)c3)C2)cc1 (stereo not given),-1.2,-0.5,-13.5,-5.3,-0.5,-1.8
COc1ccc(CN(C)C[C@@H]2Oc3ccc(NC(=O)CCN4CCOCC4)cc3C(=O)N([C@@H](C)CO)C[C@@H]2C)cc1,5.8[16.7 µM],-2.2,3.1,.,.,20.7
Cc1ncc(N=Nc2ccc(F)cc2)c(-c2ccc(Cl)cc2)n1,.,-0.7,.,3.3,-1.0,59.4*
Cc1cc(C)nc(Sc2nc(Nc3ccccc3)nc(Sc3nc(C)cc(C)n3)n2)n1,7.4,16.8,61.2*,-7.1,0.4,-0.1
O=C(Cc1ccncc1)NCC[C@@H]1CC[C@H](NS(=O)(=O)c2ccccc2Cl)[C@H](CO)O1,6.4[16.7 µM],-0.5,4.7,.,.,-4.2
C[C@@H]1CN([C@@H](C)CO)C(=O)c2cc(N(C)C)ccc2O[C@@H]1CN(C)Cc1ccc(Oc2ccccc2)cc1,27.4[16.7 µM],.,83.6*,.,.,-12.1
CN(Cc1ccco1)c1ncnc2ccc(-c3ccc4c(c3)OCO4)cc12,.,2.3,5.6,2.7,1.0,.
COc1ccc(-c2cc(C(=O)Nc3ccc(F)cc3F)no2)cc1,-30.6,1.1,-36.1,-1.5,-1.3,12.5
O=C1NN=C2CCCCCCCCCCC12 (stereo not given),58.2*,-0.3,-0.6,.,.,.
C[C@@H]1CCCCO[C@@H](CN(C)CC2CCCCC2)[C@@H](C)CN([C@@H](C)CO)C(=O)c2cc(NS(=O)(=O)c3ccc(F)cc3)ccc2O1,6.0[16.7 µM],5.5,72.2*,.,.,-23.6
O=C(NCC[C@@H]1CC[C@H](NC(=O)C2CCCC2)[C@H](CO)O1)c1ccc(F)cc1,-14.3[16.7 µM],0.5,0.0,.,.,2.1
C[C@H](CO)N1C[C@H](C)[C@@H](CN(C)C(=O)CCC(F)(F)F)OCCCC[C@H](C)Oc2ccc(NS(=O)(=O)c3ccc(Cl)cc3)cc2C1=O,-95.1[16.7 µM],-5.4,28.2,.,.,-11.7
CCS(=O)(=O)N1CCC(c2nc(-c3ccc(C)cc3)no2)CC1,-50.6,-0.4,.,-5.9,1.0,.
CC(C)CC#Cc1cnc2c(c1)C(=O)N([C@@H](C)CO)C[C@H](C)[C@H](CN(C)C(=O)c1ccc3c(c1)OCO3)O2,3.6[16.7 µM],85.2*,.,.,.,-17.1
CO[C@@H](CN(C)C(=O)c1ccc2c(c1)OCO2)[C@H](C)CN([C@@H](C)CO)S(=O)(=O)c1ccc(F)cc1,.,54.2,.,.,.,1.9
